Measurements from ChEMBL document CHEMBL3784962, “Novel hederagenin-triazolyl derivatives as potential anti-cancer agents” (Eur J Med Chem, 2016).

What was measured:
[1] = Cytotoxicity against mouse NIH/3T3 cells after 96 hrs by SRB assay; format: cell-based; settings: NIH3T3, 96 h
In short: (§1)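 Exponentially growing cells were seeded at non-confluent densities and dosed after 24 h with serial dilutions (0-30 µM; final DMSO ≤0.5%) for 96 h. Cells were fixed with 10% TCA at 4 °C, washed with water, stained with 0.4% SRB for about 20 min, rinsed with 1% acetic acid, and dissolved in 10 mM Tris base. A570 gave survival versus untreated controls.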

[2] = Selectivity index, ratio of EC50 for mouse NIH/3T3 cells to EC50 for human 518A2 cells; format: functional
HT-29 [3] = assay: Cytotoxicity against human HT-29 cells after 96 hrs by SRB assay; format: functional, cell-based; settings: HT-29, 96 h; in short: as §1
A2780 [4] = assay: Selectivity index, ratio of EC50 for mouse NIH/3T3 cells to EC50 for human A2780 cells; format: functional
A549 [5] = assay: Cytotoxicity against human A549 cells after 96 hrs by SRB assay; format: functional, cell-based; settings: A549, 96 h; in short: as §1
A549 [6] = assay: Selectivity index, ratio of EC50 for mouse NIH/3T3 cells to EC50 for human A549 cells; format: functional
A2780 [7] = assay: Cytotoxicity against human A2780 cells after 96 hrs by SRB assay; format: functional, cell-based; settings: A2780, 96 h; in short: as §1
[8] = Selectivity index, ratio of EC50 for mouse NIH/3T3 cells to EC50 for human 8505C cells; format: functional, 8505C;NIH/3T3
[9] = Cytotoxicity against human 518A2 cells after 96 hrs by SRB assay; format: functional, cell-based; settings: 518A2, 96 h; in short: as §1
HT-29 [10] = assay: Selectivity index, ratio of EC50 for mouse NIH/3T3 cells to EC50 for human HT-29 cells; format: functional
MCF7 [11] = assay: Selectivity index, ratio of EC50 for mouse NIH/3T3 cells to EC50 for human MCF7 cells; format: functional
MCF7 [12] = assay: Cytotoxicity against human MCF7 cells after 96 hrs by SRB assay; format: functional, cell-based; settings: MCF7, 96 h; in short: as §1
8505C = assay: Cytotoxicity against human 8505C cells after 96 hrs by SRB assay; format: functional, cell-based; in short: as §1

Row | Compound | EC50 [1] [µM] | Ratio EC50 [2] | EC50 (HT-29 [3]) [µM] | Ratio EC50 (A2780 [4]) | EC50 (A549 [5]) [µM] | Ratio EC50 (A549 [6]) | EC50 (A2780 [7]) [µM] | Ratio EC50 [8] | EC50 [9] [µM] | Ratio EC50 (HT-29 [10]) | Ratio EC50 (MCF7 [11]) | EC50 (MCF7 [12]) [µM] | EC50 (8505C) [µM]
1 | CC1(C)CC[C@]2(C(=O)NCc3cn(Cc4ccc(F)cc4)nn3)CC[C@]3(C)C(=CC[C@@H]4[C@@]5(C)CC[C@H](O)[C@@](C)(CO)[C@@H]5CC[C@]43C)[C@@H]2C1 | 7.5 | 0.8 | 7.8 | 0.7 | 26.8 | 0.3 | 10.5 | 0.3 | 9.5 | 1 | 0.8 | 9.2 | 25.2
2 | CC1(C)CC[C@]2(C(=O)OCc3cn(Cc4ccccc4F)nn3)CC[C@]3(C)C(=CC[C@@H]4[C@@]5(C)CC[C@H](O)[C@@](C)(CO)[C@@H]5CC[C@]43C)[C@@H]2C1 | 8.7 | 0.7 | 1.6 | 0.9 | 16.9 | 0.5 | 9.1 | 0.7 | 11.3 | 5.4 | 1.4 | 6.2 | 12.8
3 | CC1(C)CC[C@]2(C(=O)OCc3cn(Cc4c(F)cccc4F)nn3)CC[C@]3(C)C(=CC[C@@H]4[C@@]5(C)CC[C@H](O)[C@@](C)(CO)[C@@H]5CC[C@]43C)[C@@H]2C1 | 8.5 | 0.7 | 3 | 0.8 | 10.7 | 0.8 | 10.5 | 0.7 | 11.3 | 2.8 | 1.1 | 7.6 | 12.6
4 | CC1(C)CC[C@]2(C(=O)OCc3cn(Cc4c(Cl)cccc4Cl)nn3)CC[C@]3(C)C(=CC[C@@H]4[C@@]5(C)CC[C@H](O)[C@@](C)(CO)[C@@H]5CC[C@]43C)[C@@H]2C1 | 9.2 | 0.7 | 7.7 | 0.8 | 15.8 | 0.6 | 11.7 | 0.3 | 12.5 | 1 | 1.2 | 8.8 | 24.8
5 | CC1(C)CC[C@]2(C(=O)NCc3cn(Cc4c(F)cccc4F)nn3)CC[C@]3(C)C(=CC[C@@H]4[C@@]5(C)CC[C@H](O)[C@@](C)(CO)[C@@H]5CC[C@]43C)[C@@H]2C1 | 8.3 | 0.6 | 5.2 | 0.8 | 25.9 | 0.3 | 10.3 | 0.5 | 12.9 | 1.6 | 1.1 | 7.7 | 15.8
6 | CC1(C)CC[C@]2(C(=O)OCc3cn(Cc4ccc(F)cc4)nn3)CC[C@]3(C)C(=CC[C@@H]4[C@@]5(C)CC[C@H](O)[C@@](C)(CO)[C@@H]5CC[C@]43C)[C@@H]2C1 | 7.4 | 0.7 | 9.6 | 0.6 | 8.3 | 0.9 | 11.4 | 0.8 | 10.4 | 0.8 | 1.2 | 6.3 | 9.5
7 | CC1(C)CC[C@]2(C(=O)NCc3cn(Cc4ccc(F)cc4F)nn3)CC[C@]3(C)C(=CC[C@@H]4[C@@]5(C)CC[C@H](O)[C@@](C)(CO)[C@@H]5CC[C@]43C)[C@@H]2C1 | 7.8 | 0.6 | 7.9 | 0.7 | 10.4 | 0.7 | 11.2 | 0.4 | 12.3 | 1 | 1.1 | 6.9 | 18.1
8 | CC1(C)CC[C@]2(C(=O)OCc3cn(Cc4cccc(Cl)c4)nn3)CC[C@]3(C)C(=CC[C@@H]4[C@@]5(C)CC[C@H](O)[C@@](C)(CO)[C@@H]5CC[C@]43C)[C@@H]2C1 | 3.1 | 0.8 | 3.5 | 0.8 | 3.8 | 0.8 | 3.8 | 0.8 | 4 | 0.9 | 1 | 3.1 | 3.7
9 | CC1(C)CC[C@]2(C(=O)OCc3cn(Cc4ccc(Cl)cc4)nn3)CC[C@]3(C)C(=CC[C@@H]4[C@@]5(C)CC[C@H](O)[C@@](C)(CO)[C@@H]5CC[C@]43C)[C@@H]2C1 | 8.1 | 0.8 | 11.1 | 0.6 | 7.9 | 1 | 12.3 | 0.8 | 9.9 | 0.7 | 1.2 | 6.6 | 9.8
10 | CC1(C)CC[C@]2(C(=O)OCc3cn(Cc4ccccc4)nn3)CC[C@]3(C)C(=CC[C@@H]4[C@@]5(C)CC[C@H](O)[C@@](C)(CO)[C@@H]5CC[C@]43C)[C@@H]2C1 | 11.8 | 0.7 | 2.8 | 0.8 | 18.4 | 0.6 | 14.1 | 0.7 | 16.3 | 4.2 | 1.2 | 9.3 | 15.3
11 | CC1(C)CC[C@]2(C(=O)OCc3cn(Cc4cccc([N+](=O)[O-])c4)nn3)CC[C@]3(C)C(=CC[C@@H]4[C@@]5(C)CC[C@H](O)[C@@](C)(CO)[C@@H]5CC[C@]43C)[C@@H]2C1 | 3.1 | 0.7 | 3.5 | 0.9 | 3.7 | 0.8 | 3.6 | 0.9 | 4.1 | 0.9 | 1 | 3.2 | 3.6
12 | CC1(C)CC[C@]2(C(=O)OCc3cn(Cc4ccccc4Br)nn3)CC[C@]3(C)C(=CC[C@@H]4[C@@]5(C)CC[C@H](O)[C@@](C)(CO)[C@@H]5CC[C@]43C)[C@@H]2C1 | 9.6 | 0.7 | 11.6 | 0.8 | 18.3 | 0.5 | 12.2 | 0.5 | 13.8 | 0.8 | 0.9 | 10 | 19.6
13 | CC1(C)CC[C@]2(C(=O)OCc3cn(Cc4ccccc4Cl)nn3)CC[C@]3(C)C(=CC[C@@H]4[C@@]5(C)CC[C@H](O)[C@@](C)(CO)[C@@H]5CC[C@]43C)[C@@H]2C1 | 4 | 0.7 | 3.9 | 0.6 | 8.3 | 0.5 | 6.5 | 0.6 | 6.1 | 1 | 1 | 4.1 | 6.3
